From PubChem
aDG glyco up: activators of alpha-DG glycosylation, primary screen, uHTS, Pro5-aDG cells, AlphaScreen. alpha-DG glycosylation AlphaScreen (IIH6); 0% Pro5, 100% B10-LARGE cell signal. activation, % at 10 µM. hit rate 0.22% among 360,000;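 active = activation of at least 8% versus controls, or a plate z-score of at least 8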;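 also: Pro5 are CHO cells carrying HIG-tagged alpha-DG that lacks glycosylation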
CHOP UPR activ: activators of apoptotic CHOP UPR arm, primary screen, cell-based, CHO-CHOP luciferase reporter, luminescence, uHTS; UPR activation; percent of tunicamycin response over DMSO baseline; activation, % at 10 µM; hit rate 0.34% among 330,000;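 active = at 10 µM dose, activation of 40% or more, normalized to positive control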;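 also: 100% = tunicamycin at 10 µg/mL and 0% = DMSO alone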
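System: CHO CHOP reporter cells. Amount: 500 cells per well. Buffer or medium: F12 medium, 10% FBS. Compound dosing: one dose, 10 µM in 0.5% DMSO. Incubation: 6 h compound exposure at 37 °C after overnight seeding. Technique: Steady-Glo luciferase luminescence. Benchmarks: tunicamycin and DMSO controls.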
NR3A LBD binder: binders of NR3A ligand-binding domain, primary screen, biophysical, differential scanning fluorimetry, uHTS; Glutamate receptor ionotropic, NMDA 3A (GRIN3A) ligand-binding domain; NR3A LBD differential scanning fluorimetry, Tm shift; 0% = protein alone, 100% = glycine-bound protein; Tm shift relative to glycine control, % at 25 µM; hit rate 2.5% among 340,000; AID 1259313, 2017;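 active = melting temperature shift of at least 10% of the positive control shift, at one fixed dose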
MPTP inh: mitochondrial permeability transition pore inhibitors, primary screen, biochemical, isolated mouse mitochondria, absorbance. Ca2+ swelling absorbance, 30 min. inhibition, % at 10 µM. hit rate 1.4% among 360,000;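 active = inhibition of 50% or more, scaled per plate between neutral and stimulator controls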;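 also: 0% = DMSO wells given calcium and 100% = 1 mM EGTA wells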
CHOP inh: inhibitors of CHOP promoter induction, primary screen, cell-based, unfolded protein response, luciferase reporter. CHO-K1 CHOP-promoter luciferase, tunicamycin-induced, 15-18 h. inhibition, % at 10 µM. hit rate 3.8% among 220,000. AID 2732, 2010;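 active = compounds that reduced the stress-induced luciferase reporter signal by more than about 70% of percent inhibition, limit read from the data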;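 also: 0% = tunicamycin plus vehicle and 100% = wells without tunicamycin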
XBP1 UPR activ: activators of adaptive XBP1 UPR arm, primary screen, cell-based, CHO-XBP1 luciferase reporter, luminescence, uHTS; hit rate 0.33% among 330,000; IRE1-XBP1 UPR activation; percent of tunicamycin response, DMSO as zero; activation, % at 20 µM;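 active = versus positive control, 20 µM dose yields 30% or more activation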;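 also: 100% = tunicamycin at 10 µg/mL and 0% = DMSO only wells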
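Material: IRE1-XBP1 luciferase reporter CHO line / Quantity: one thousand reporter cells per well / Buffer or medium: F12 with 10% serum / Compound: 20 µM single concentration, DMSO 1% / Times: 6 h treatment, 37 °C / Detection: Steady-Glo luciferase glow luminescence, 10 min after reagent addition / Benchmarks: tunicamycin high, DMSO low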
* hit, by the source's call; . = not tested or not shown. This is a sample that favours compounds with a hit; in the whole collection about 5.6% have one here.

SMILES	aDG glyco up	CHOP UPR activ	NR3A LBD binder	MPTP inh	CHOP inh	XBP1 UPR activ
Cc1ccc2[nH]c(=O)c(CN(Cc3ccc4c(c3)OCO4)Cc3nnnn3Cc3ccco3)cc2c1	0	-1	-1	5	10	-3
COc1ccccc1/C=C/C(=O)Nc1cccnc1Cl	0	5	1	-1	.	0
O=C(N/N=C/c1ccccn1)c1cccc(S(=O)(=O)Nc2ccccc2Cl)c1	0	-1	-1	0	22	-6
C=CCN1C(=O)N/C(=C/c2ccc(N3CCOCC3)o2)C1=O	.	28	.	.	94*	-4
Cc1[nH]c(=S)[nH]c(=O)c1CCC1OCCO1	0	2	14*	0	-7	1
Cc1nc2ccccc2cc1C(=O)NCc1ccccc1	0	0	1	14	.	-3
S=c1[nH]nc(C2CCCCC2)n1/N=C/c1ccc(Cl)cc1	0	-1	-21	1	.	2
Cc1ccc2cc(C)c(N3CCN(c4ccccn4)CC3)nc2c1	0	1	0	0	74*	2
N#CC1=C(N)OC2=C(CC/C2=C\c2ccc(F)cc2)C1c1ccc(F)cc1 (stereo not given)	.	116*	.	.	79*	6
Oc1ccc(C=NNC(=S)Nc2cccnc2)nc1	0	.	11*	-2	.	.
CCOc1ccc(S(=O)(=O)N(CC(=O)N/N=C/c2cccs2)c2ccc(C)cc2)cc1	0	0	-3	5	76*	-3
O=C(CSc1ccc(Br)c2cccc(Cl)c12)Nc1ccc(S(=O)(=O)Nc2nccs2)cc1	0	-1	13*	-1	9	-4
O=C(CSc1nc(-c2ccccc2)nc2ccc(F)cc12)Nc1ccc(C(=O)O)cc1	2	2	16*	-2	31	-3
CCCCn1ccnc1C(=O)c1cc(S(=O)(=O)N2CCOCC2)ccc1C	2	-3	0	1	68	-3
O=C(CCCN1C(=O)C2CC=CCC2C1=O)Nc1ccccc1F (stereo not given)	0	0	1	0	.	-5
O=C(CCc1ccccc1)N=C1SC2CS(=O)(=O)CC2N1Cc1ccccc1 (stereo not given)	0	2	-2	1	.	2
Oc1cccc2ccc(/C=C/c3ccccc3Br)nc12	0	18	14*	-1	.	8
COc1ccc(C(=O)N2CCN(Cc3cn[nH]c3-c3ccc(OC)cc3F)CC2)cc1	0	-2	48*	-2	17	3
O=C(N/N=C/c1c(Nc2cccc(C(F)(F)F)c2)nc2ccccn2c1=O)c1ccccc1[N+](=O)[O-]	0	5	10*	4	38	-1
CC(C)C(NS(=O)(=O)c1cccc2nsnc12)C(=O)Nc1nc2ccc(Cl)cc2s1 (stereo not given)	0	2	2	1	88*	-3
O=C1C(NS(=O)(=O)c2cccs2)=C(N2CCN(c3cccc(Cl)c3)CC2)C(=O)c2ccccc21	-1	1	-1	4	73*	3
Cc1cc(C)c2c(c1)NC(c1cc3c(cc1Br)OCO3)C1CC=CC21 (stereo not given)	2	.	-2	3	25	.
C[C@H]1CN([C@@H](C)CO)C(=O)c2cccc(NC(=O)Nc3ccc(C(F)(F)F)cc3)c2O[C@@H]1CN(C)S(=O)(=O)c1ccc(Cl)cc1	2	2	23*	1	.	6
CC#CC(=O)N1CCCC(Cc2cccc(OC)c2)(C(=O)OCC)C1 (stereo not given)	0	5	-2	0	.	0
CC(C)NC(=O)c1ccc(COc2ccc(C(C)(C)C)cc2)o1	1	1	16*	26	.	2
SMILES	aDG glyco up	CHOP UPR activ	NR3A LBD binder	MPTP inh	CHOP inh	XBP1 UPR activ
O=C(COc1ccc2ccccc2c1)Nc1ccc2c3c(cccc13)CC2	0	-1	-4	11	92*	0
CN1c2ccccc2C(O)=C(C(=S)Nc2ccccc2)S1(=O)=O	0	0	-4	-1	-3	-1
Cc1cc2cc(C(c3nnnn3Cc3ccco3)N3CCc4ccccc43)c(=O)[nH]c2cc1C (stereo not given)	0	0	-6	-5	86*	-3
COc1ccccc1-c1cc(C(F)(F)F)nc(N2CCCC2)n1	0	-1	1	0	28	1
CC1CCc2cc(F)ccc2N1C(=O)CCl (stereo not given)	0	.	1	25	92*	.
Cc1ccc(CNC(=O)COc2ccc(S(=O)(=O)N3CCOCC3)cc2)cc1	0	2	10*	-3	.	0
O=C(N1CCCCC1)N1CCN(C(c2ccccc2)c2ccccc2)CC1	0	0	-1	-2	83*	0
O=S(=O)(c1ccc2c(c1)C(=NO)c1cc(S(=O)(=O)N3CCCCC3)ccc1-2)N1CCCCC1	0	149*	2	18	.	134*
Cc1ccnc(NC(=O)/C=C/c2ccccc2[N+](=O)[O-])c1	.	-1	.	.	21	-1
O=C(/C=C/c1ccccc1)NC(=S)Nc1ccc(N2CCOCC2)c(Cl)c1	0	3	-1	6	52	-1
Cc1ccc2oc(-c3ccc(NC(=O)c4ccncc4)cc3O)nc2c1	0	6	33*	-1	-17	3
Cc1ccc(O)c(-c2cc(-c3ccccc3[N+](=O)[O-])[nH]n2)c1	0	4	-6	5	8	0
CCOC(=O)c1c(C2COc3ccccc3O2)csc1NC(=O)c1ccccc1 (stereo not given)	0	-1	11*	3	2	0
O=C(COC(=O)c1cccnc1)Nc1ccc2c(c1)OCO2	0	1	-7	-2	-7	6
CCN1C/C(=C\c2cccc([N+](=O)[O-])c2)C(=O)/C(=C/c2cccc([N+](=O)[O-])c2)C1	-1	.	-2	0	108*	.
Cc1cccc2cc(CN(Cc3nnnn3C3CCCC3)C3CCCCC3)c(=O)[nH]c12	0	0	-7	0	.	-3
Cn1cccc1C(=O)NCc1ccc(S(N)(=O)=O)cc1	0	-2	-1	0	.	-5
O=[N+]([O-])c1cccc(S(=O)(=O)[N-]c2nc3ccccc3nc2-n2cc[n+](Cc3ccccc3)c2)c1	0	-2	-1	5	7	-5
CCCC(=NCC(=O)O)C1=C(O)C(C(=O)OC)C(C)(C)CC1=O (stereo not given)	0	0	25*	-4	15	-3
CCN(CC)c1c(C)nc2ccc(C(=O)N3CCN(C(=O)c4ccco4)CC3)cn12	0	.	.	0	.	.
O=C(NCC(c1ccco1)N1CCc2ccccc2C1)c1cccc(Br)c1 (stereo not given)	0	-3	-7	2	.	0
O=C(CSc1nc(-c2ccccc2)nc2ccc(F)cc12)Nc1cccc(C(=O)O)c1	0	-1	12*	0	1	-2
COc1ccc(C(c2c[nH]c3ccccc23)c2c[nH]c3ccccc23)cc1O	0	2	.	5	75*	-1
